Data set [1] relates to Bacteroides fragilis. The data set is described as follows: In vitro antibacterial activity against Bacteroides fragilis BFA. In kind it is functional. Summed up:
(§1)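 Microtitration (microdilution) MIC determination in μg/mL against a panel of Gram-positive, Gram-negative and anaerobic organisms. Values come from duplicate or triplicate experiments and are stated accurate to ±50%.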

In data set [2] the test system is Cutibacterium acnes. The experiment in a line: In vitro antibacterial activity was tested for Propion acnes PA5-1. In kind it is functional. Summed up:
as §1

Data set [3] deals with V79. The experiment in a line: (§2) Clonogenic cytotoxicity against Chinese hamster V-79 cells. In kind it is functional, cell-based. As to conditions: Cricetulus griseus. Summed up: (§3)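 Chinese hamster V-79 cells grown overnight, then exposed to drug 3 h at 37 °C; drug medium replaced with fresh medium, cells incubated 5 days and scored for colony formation. IC50 (μg/mL) taken as concentration inhibiting colony formation by 50% versus control.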

The species named for data set [4] is Mus musculus. The experiment in a line: (§4) Phototoxic skin reaction in depilated female CD-1 mice. In kind it is toxicity, organism-based. As to conditions: in vivo. Summed up: (§5)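 Female CD-1 mice, depilated, given a single oral or subcutaneous dose. UVA (320–400 nm) exposure for 3 h, starting 1 h post-dose. Initial doses were 30, 100 and 300 mg/kg. PTD50 (dose giving phototoxic skin reaction in 50% of mice) derived by probit method. First day of positive reaction and no-effect dose taken from raw data.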

Data set [5] deals with Peptoniphilus asaccharolyticus. The data set is described as follows: In vitro antibacterial activity was tested for Pepto asac PA 3-1. In kind it is functional. Summed up:
as §1

Data set [6] has as its system Clostridioides difficile. The experiment in a line: (§6) In vitro antibacterial activity was tested for Clostridium diff CD1-1. Format: functional.
Data set [7] has as its system Clostridium perfringens. The experiment in a line: In vitro antibacterial activity against Clostridium perfringens CP 3-1. In kind it is functional.
The species entered for data set [8] is Mus musculus. Described as §4. Format: functional. Summed up: as §5
The subject of data set [9] is Streptococcus pyogenes. The data set is described as follows: In vitro antibacterial activity was tested for Streptococcus pyogenes C203. Format: functional. Summed up: as §1
For data set [10], the system named is Klebsiella pneumoniae. The experiment in a line: In vitro antibacterial activity was tested for Klebsiella pneumoniae MGH-2. In kind it is functional. Summed up: as §1
The test system of data set [11] is Enterococcus faecalis. The data set is described as follows: In vitro antibacterial activity was tested for Streptococcus faecalis MGH-2. In kind it is functional. Summed up:
as §1

For data set [12], the system named is Escherichia coli. The experiment in a line: In vitro antibacterial activity was tested for Escherichia coli Vogel. Format: functional. Summed up: as §1
Data set [13] concerns Escherichia coli. The experiment in a line: In vitro antibacterial activity was tested for Escherichia coli H560. Format: functional. Summed up:
as §1

The test system of data set [14] is Staphylococcus aureus. The data set is described as follows: In vitro antibacterial activity was tested for Staphylococcus aureus UC-76. In kind it is functional. Summed up:
as §1

For data set [15], the system named is Pseudomonas aeruginosa. The experiment in a line: In vitro antibacterial activity was tested for Pseudomonas aeruginosa UI-18. In kind it is functional. Summed up: as §1
Data set [16] deals with Staphylococcus aureus. The data set is described as follows: In vitro antibacterial activity was tested for Staphylococcus aureus H228. Format: functional. Summed up:
as §1

In data set [17] the test system is Providencia rettgeri. The data set is described as follows: In vitro antibacterial activity was tested for Providencia rettgeri H1771. Format: functional. Summed up:
as §1

The subject of data set [18] is Streptococcus pneumoniae. The experiment in a line: In vitro antibacterial activity was tested for Streptococcus pneumoniae SV-1. Format: functional. Summed up: as §1
Data set [19] concerns Enterobacter cloacae. The data set is described as follows: In vitro antibacterial activity was tested for Enterobacter cloacae HA2646. Format: functional.
Data set [20] has as its system Clostridioides difficile. The description is as §6. Format: functional. Summed up:
as §1
This is another data set of the same source.

The subject of data set [21] is V79. The data set is described as §2. Format: functional. As to conditions: Cricetulus griseus. Summed up: as §3
For data set [22], the species on record is Mus musculus. The experiment in a line: phototoxic skin reaction in depilated female CD-1 mice. Format: functional. Summed up:
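Depilated female CD-1 mice given a single oral or subcutaneous dose; UVA (320–400 nm) exposure for 3 h starting 1 h post-dose. Initial doses 30, 100 and 300 mg/kg. PTD50 (dose giving phototoxic skin reaction in 50% of mice) calculated by probit method; first day of positive reaction and no-effect dose also taken from raw data.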

≈ marks a conversion by molar mass, not a printed value. Bounds are passed on as bounds.

With `C[C@@H]1CN(c2c(F)c(N)c3c(=O)c(C(=O)O)cn(C4CC4)c3c2F)C[C@H](C)N1` [SPARFLOXACIN], the MIC was found to be 1.6 µg/mL (≈ 4.08 µM) in data set [1]; 0.4 µg/mL (≈ 1.02 µM) in [2]; 0.4 µg/mL (≈ 1.02 µM) in data set [5]; 6.3 µg/mL (≈ 16.1 µM) in data set [6]; 0.2 µg/mL (≈ 0.51 µM) in [7]. The midpoint of inhibition in [3], the IC50, lay at 370 µg/mL (≈ 943 µM). Further, the PTD50 in [4] was 28 mg. Moreover, the No effect dose in data set [8] worked out at 18 mg.
In the case of `NCC1CCCN(c2c(F)cc3c(=O)c(C(=O)O)cn(C4CC4)c3c2F)C1` (centres undefined), the MIC in data set [1] was determined as 1.6 µg/mL (≈ 4.24 µM); in [2], 0.8 µg/mL (≈ 2.12 µM); in data set [9], 0.013 µg/mL (≈ 0.0344 µM); in data set [10] it was 0.2 µg/mL (≈ 0.53 µM); in data set [11], 0.05 µg/mL (≈ 0.132 µM); in data set [12] it was 0.05 µg/mL (≈ 0.132 µM). Also, the MIC in [13] was 0.05 µg/mL (≈ 0.132 µM); in data set [14] it was 0.2 µg/mL (≈ 0.53 µM); in data set [15], 0.4 µg/mL (≈ 1.06 µM); in data set [16] it was 0.1 µg/mL (≈ 0.265 µM); in data set [5], 0.4 µg/mL (≈ 1.06 µM); in [6], 0.8 µg/mL (≈ 2.12 µM). The MIC in data set [17] was 0.2 µg/mL (≈ 0.53 µM); in data set [7] it was 0.2 µg/mL (≈ 0.53 µM); in data set [18] it was 0.013 µg/mL (≈ 0.0344 µM); in [19], 0.05 µg/mL (≈ 0.132 µM). Moreover, the IC50 in data set [3] is 43 µg/mL (≈ 114 µM).
With `NC1CCN(c2c(F)cc3c(=O)c(C(=O)O)cn(C4CC4)c3c2F)C1` (centres undefined), the MIC in [1] amounted to 0.2 µg/mL (≈ 0.573 µM); in data set [2], 0.2 µg/mL (≈ 0.573 µM); in data set [9], 0.05 µg/mL (≈ 0.143 µM); in [10], 0.025 µg/mL (≈ 0.0716 µM); in [11], 0.05 µg/mL (≈ 0.143 µM); in [12], 0.013 µg/mL (≈ 0.0372 µM). Further, the MIC in data set [13] turned out to be 0.006 µg/mL (≈ 0.0172 µM); in data set [20], 0.4 µg/mL (≈ 1.15 µM); in data set [14], 0.025 µg/mL (≈ 0.0716 µM); in data set [15], 0.1 µg/mL (≈ 0.286 µM); in data set [16], 0.05 µg/mL (≈ 0.143 µM); in [5], 0.4 µg/mL (≈ 1.15 µM). The MIC came out at 0.05 µg/mL (≈ 0.143 µM) in [17], 0.05 µg/mL (≈ 0.143 µM) in data set [7], 0.05 µg/mL (≈ 0.143 µM) in data set [18] and 0.025 µg/mL (≈ 0.0716 µM) in data set [19]. In data set [4], the PTD50 worked out at 7.5 mg. Moreover, in data set [8], the No effect dose was determined as 3 mg.
On to `COc1c(N2CCCC(CN)C2)c(F)cc2c(=O)c(C(=O)O)cn(C3CC3)c12` (centres undefined), for which the MIC amounted to 22 µg/mL (≈ 56.5 µM) in [21]; 0.006 µg/mL (≈ 0.0154 µM) in [9]; 0.4 µg/mL (≈ 1.03 µM) in data set [10]; 0.05 µg/mL (≈ 0.128 µM) in [11]; 0.2 µg/mL (≈ 0.514 µM) in [12]; 0.1 µg/mL (≈ 0.257 µM) in data set [13]. Besides, the MIC was 0.006 µg/mL (≈ 0.0154 µM) in data set [14]; 3.1 µg/mL (≈ 7.96 µM) in data set [15]; 0.05 µg/mL (≈ 0.128 µM) in [16]; 0.8 µg/mL (≈ 2.05 µM) in data set [17]; 0.006 µg/mL (≈ 0.0154 µM) in [18]; 0.2 µg/mL (≈ 0.514 µM) in data set [19].
As for `C[C@@H]1CN(c2cc3c(cc2F)c(=O)c(C(=O)O)cn3C2CC2)C[C@H](C)N1`, the MIC was determined as 1.6 µg/mL (≈ 4.45 µM) in [1]; 0.8 µg/mL (≈ 2.23 µM) in data set [2]; 0.4 µg/mL (≈ 1.11 µM) in data set [5]; 6.3 µg/mL (≈ 17.5 µM) in [6]; 0.2 µg/mL (≈ 0.556 µM) in data set [7]. The compound also had an IC50 in [3] greater than 500 µg/mL. In data set [4], this compound showed a PTD50 of less than 100 mg.
For `NC1CCN(c2nc3c(cc2F)c(=O)c(C(=O)O)cn3C2CC2)C1` (centres undefined), the MIC was found to be 1.6 µg/mL (≈ 4.81 µM) in [1]; 0.2 µg/mL (≈ 0.602 µM) in data set [2]; 98 µg/mL (≈ 295 µM) in [21]; 0.8 µg/mL (≈ 2.41 µM) in data set [5]; 6.3 µg/mL (≈ 19 µM) in [6]; 0.1 µg/mL (≈ 0.301 µM) in data set [7]. Also, in [22], the Photoxic reaction was 100 mg. In addition, in [4], the PTD50 is greater than 100 mg.
Turning to `COc1c(N2CCNC(C)C2)c(F)cc2c(=O)c(C(=O)O)cn(C3CC3)c12` (centres undefined) [GATIFLOXACIN], the MIC in data set [1] was determined as 0.4 µg/mL (≈ 1.07 µM); in [2], 0.4 µg/mL (≈ 1.07 µM); in data set [9] it was 0.1 µg/mL (≈ 0.266 µM); in data set [10], 0.1 µg/mL (≈ 0.266 µM); in data set [11] it was 0.2 µg/mL (≈ 0.533 µM); in data set [12] it was 0.05 µg/mL (≈ 0.133 µM). Besides, the MIC amounted to 0.05 µg/mL (≈ 0.133 µM) in [13]; 0.05 µg/mL (≈ 0.133 µM) in data set [14]; 0.8 µg/mL (≈ 2.13 µM) in data set [15]; 0.2 µg/mL (≈ 0.533 µM) in data set [16]; 0.8 µg/mL (≈ 2.13 µM) in [5]; 1.6 µg/mL (≈ 4.26 µM) in data set [6]. Moreover, the MIC in data set [17] is 0.2 µg/mL (≈ 0.533 µM); in data set [7] it was 0.4 µg/mL (≈ 1.07 µM); in data set [18], 0.1 µg/mL (≈ 0.266 µM); in data set [19], 0.05 µg/mL (≈ 0.133 µM). In data set [3], this compound registered an IC50 of 85 µg/mL (≈ 226 µM).
Regarding `NCC1CCCN(c2nc3c(cc2F)c(=O)c(C(=O)O)cn3C2CC2)C1` (centres undefined), the MIC in data set [9] turned out to be 0.2 µg/mL (≈ 0.555 µM); in data set [10], 0.8 µg/mL (≈ 2.22 µM); in [11], 0.4 µg/mL (≈ 1.11 µM); in data set [12] it was 0.4 µg/mL (≈ 1.11 µM); in data set [13], 0.4 µg/mL (≈ 1.11 µM); in data set [14], 0.2 µg/mL (≈ 0.555 µM). Further, the MIC in [15] is 6.3 µg/mL (≈ 17.5 µM); in data set [16] it was 1.6 µg/mL (≈ 4.44 µM); in data set [17] it was 1.6 µg/mL (≈ 4.44 µM); in [18], 0.2 µg/mL (≈ 0.555 µM); in data set [19], 0.4 µg/mL (≈ 1.11 µM). The same compound displayed an IC50 in [3] of 290 µg/mL (≈ 805 µM).

(Values after ChEMBL document CHEMBL1128719, “The synthesis, structure-activity, and structure-side effect relationships of a series of 8-alkoxy- and 5-amino-8-alkoxyquinolone antibacterial agents” (J Med Chem, 1995).)
